From PMC4136688 (Journal of Medicinal Chemistry, 2014)

What was measured:
Human glioma T98G cells [1] = assay: Dark cytotoxicity; assay type: cell-based; details: read-out: dark toxicity IC50, CellTiter Blue assay, concentrations up to 400 μM, overnight
hCMEC/D3 cells = assay: In vitro BBB model permeability; assay type: in vitro ADME, human; details: hCMEC/D3 monolayer, 1 mg/mL in HBSS, up to 60 min
Outline: (§1)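 hCMEC/D3 brain endothelial cells grown 48 h on 0.4 μm PET transwell inserts in EBM-2 with 5% FBS, hydrocortisone, ascorbic acid, lipid concentrate, HEPES, bFGF. Test compound or lucifer yellow reference (1 mg/mL in HBSS, pH 6.7–7.8) added apically; basolateral HBSS. 37 °C, 5% CO2; lower chamber sampled at 0, 30, 60 min (five replicates). Fluorescence 415/650 nm (LY 420/540); P by clearance principle.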

Human glioma T98G cells [2] = assay: Time-dependent cellular uptake; assay type: cell-based; details: 10 μM, over 24 h
Outline: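 T98G glioma cells (EMEM, 10% FBS) seeded 10 000/well, grown 36 h, then exposed to 10 μM test compound for 0, 1, 2, 4, 8, 24 h. After PBS wash, cells lysed in 0.25% Triton X-100/PBS; porphyrin fluorescence read at 415/650 nm. Cell number by CyQuant; uptake expressed as nM compound per cell.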

[3] = In vitro BBB model permeability; assay type: in vitro ADME, human
Outline: as §1

Row | Permeability coefficient P × 10^–6 (hCMEC/D3 cells) | Molecule | IC50 (Human glioma T98G cells [1]) [µM] | time-dependent uptake (in words) (Human glioma T98G cells [2]) | Papp A→B [3] [×10⁻⁶ cm/s]
1 | 1.36 ± 0.04 × 10^–6 cm/s | 5,10,15,20-Tetra(p-carboranylmethylthiotetrafluorophenyl)porphyrin [Compound 1] | > 400 | accumulated the fastest | –
2 | – | N=C(N)NCCC[C@@H](NC(=O)[C@H](Cc1ccc(O)cc1)NC(=O)CCOCCOCCOCCNc1c(F)c(F)c(-c2c3nc(c(-c4c(F)c(F)c(SCC56BBBBC(BBB5)BBB6)c(F)c4F)c4ccc([nH]4)c(-c4c(F)c(F)c(SCC56BBBBC(BBB5)BBB6)c(F)c4F)c4nc(c(-c5c(F)c(F)c(SCC67BBBBC(BBB6)BBB7)c(F)c5F)c5ccc2[nH]5)C=C4)C=C3)c(F)c1F)C(=O)N[C@@H](Cc1ccccc1)C(=O)NCCC(N)=O [Compound 8] | – | had the least | 1.71 ± 0.06
3 | 21.7 ± 0.30 × 10^–6 cm/s | lucifer yellow [LY, reference compound] | – | – | –
